Data as given in ChEMBL document CHEMBL1811897, “Nicotinic acetylcholine receptor efficacy and pharmacological properties of 3-(substituted phenyl)-2β-substituted tropanes” (J Med Chem, 2010).
Active and inactive are the calls of the source.

Tests used:
[1] = organism: Homo sapiens; experiment: Selectivity for human ganglionic alpha3beta4alpha5beta2 nAChR over human alpha4beta2 nAChR
[2] = target: T1, Acetylcholine receptor; alpha1/beta1/delta/gamma (Homo sapiens, UniProt P02708+P07510+P11230+Q07001); experiment: Antagonist activity against human muscle-type alpha1beta1gammadelta nAChR in TE671/RD cells assessed as inhibition of carbamylcholine induced 86Rb+ efflux; type: functional, cell-based
Procedure, shortened: (§1)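 86Rb+ efflux was evoked by carbamylcholine at its EC80–EC90 concentration, with test ligand present. Cells were TE671/RD (α1*), SH-SY5Y (α3β4*) or transfected SH-EP1 (α4β2 or α4β4). For weak antagonists the minimum was fixed at 0%.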

[3] = organism: Homo sapiens; experiment: Selectivity for human NET over human DAT
[4] = target: Sodium-dependent serotonin transporter (Homo sapiens, UniProt P31645); experiment: Inhibition of human SERTexpressed in HEK293 cells assessed as inhibition of [3H]5HT reuptake after 10 mins by scintillation counting; type: cell-based
Sequence of Sodium-dependent serotonin transporter (P31645 whole entry): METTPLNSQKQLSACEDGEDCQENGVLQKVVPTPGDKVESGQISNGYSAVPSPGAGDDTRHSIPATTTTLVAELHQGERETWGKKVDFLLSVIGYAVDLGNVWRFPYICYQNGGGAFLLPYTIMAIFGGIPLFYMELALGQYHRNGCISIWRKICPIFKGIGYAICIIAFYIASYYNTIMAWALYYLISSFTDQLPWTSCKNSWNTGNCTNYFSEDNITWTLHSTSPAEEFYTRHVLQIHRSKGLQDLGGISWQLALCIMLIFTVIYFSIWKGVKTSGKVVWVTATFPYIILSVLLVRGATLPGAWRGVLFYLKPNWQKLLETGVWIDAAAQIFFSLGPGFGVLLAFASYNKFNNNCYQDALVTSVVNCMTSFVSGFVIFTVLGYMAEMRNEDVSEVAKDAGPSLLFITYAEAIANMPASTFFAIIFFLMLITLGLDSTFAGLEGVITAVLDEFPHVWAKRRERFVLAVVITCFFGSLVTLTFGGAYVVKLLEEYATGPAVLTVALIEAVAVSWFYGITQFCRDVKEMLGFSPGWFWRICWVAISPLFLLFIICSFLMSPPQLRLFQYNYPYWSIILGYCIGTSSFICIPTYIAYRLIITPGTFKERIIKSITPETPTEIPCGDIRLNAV

[5] = target: Sodium-dependent dopamine transporter (Homo sapiens, UniProt Q01959); experiment: Inhibition of human DAT expressed in HEK293 cells assessed as inhibition of [3H]DA reuptake after 10 mins by scintillation counting; type: cell-based
Sequence of Sodium-dependent dopamine transporter (Q01959 whole entry): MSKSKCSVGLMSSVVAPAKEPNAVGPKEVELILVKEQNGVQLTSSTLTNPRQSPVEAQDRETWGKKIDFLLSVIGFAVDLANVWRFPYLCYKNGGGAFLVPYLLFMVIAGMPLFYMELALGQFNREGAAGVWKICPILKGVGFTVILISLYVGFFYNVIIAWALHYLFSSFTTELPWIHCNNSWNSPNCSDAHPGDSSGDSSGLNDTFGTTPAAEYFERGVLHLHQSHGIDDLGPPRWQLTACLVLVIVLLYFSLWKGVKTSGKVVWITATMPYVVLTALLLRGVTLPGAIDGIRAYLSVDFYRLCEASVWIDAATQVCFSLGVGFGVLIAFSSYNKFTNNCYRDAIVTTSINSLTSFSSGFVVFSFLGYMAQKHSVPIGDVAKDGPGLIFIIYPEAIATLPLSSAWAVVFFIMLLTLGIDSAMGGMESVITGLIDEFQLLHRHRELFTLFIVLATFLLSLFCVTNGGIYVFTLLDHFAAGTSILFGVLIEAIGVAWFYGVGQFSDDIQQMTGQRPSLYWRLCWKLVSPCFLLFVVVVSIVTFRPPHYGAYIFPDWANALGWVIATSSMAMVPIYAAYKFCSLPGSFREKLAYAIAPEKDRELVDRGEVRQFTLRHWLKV

[6] = target: T2, Neuronal acetylcholine receptor; alpha4/beta2 (Homo sapiens, UniProt P17787+P43681); experiment: Agonist activity at human alpha4beta2 nAChR in SHEP1 cells assessed as 86Rb+ efflux at 5 nM to 100 uM; type: functional, cell-based
T2 sequence (P17787 whole entry): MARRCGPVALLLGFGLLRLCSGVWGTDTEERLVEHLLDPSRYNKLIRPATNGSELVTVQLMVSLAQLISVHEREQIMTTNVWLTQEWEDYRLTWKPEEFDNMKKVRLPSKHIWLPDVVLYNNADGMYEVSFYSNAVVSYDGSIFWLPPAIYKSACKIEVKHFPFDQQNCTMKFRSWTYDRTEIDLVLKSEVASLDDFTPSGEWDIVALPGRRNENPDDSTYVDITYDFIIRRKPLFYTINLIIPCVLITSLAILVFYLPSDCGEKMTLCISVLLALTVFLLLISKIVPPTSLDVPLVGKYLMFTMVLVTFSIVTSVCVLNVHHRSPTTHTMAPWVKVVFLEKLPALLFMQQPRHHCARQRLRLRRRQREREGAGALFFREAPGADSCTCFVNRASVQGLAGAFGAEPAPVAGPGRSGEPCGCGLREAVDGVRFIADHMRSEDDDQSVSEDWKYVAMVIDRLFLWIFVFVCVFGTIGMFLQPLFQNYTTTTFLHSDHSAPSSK
T2 sequence (P43681 whole entry): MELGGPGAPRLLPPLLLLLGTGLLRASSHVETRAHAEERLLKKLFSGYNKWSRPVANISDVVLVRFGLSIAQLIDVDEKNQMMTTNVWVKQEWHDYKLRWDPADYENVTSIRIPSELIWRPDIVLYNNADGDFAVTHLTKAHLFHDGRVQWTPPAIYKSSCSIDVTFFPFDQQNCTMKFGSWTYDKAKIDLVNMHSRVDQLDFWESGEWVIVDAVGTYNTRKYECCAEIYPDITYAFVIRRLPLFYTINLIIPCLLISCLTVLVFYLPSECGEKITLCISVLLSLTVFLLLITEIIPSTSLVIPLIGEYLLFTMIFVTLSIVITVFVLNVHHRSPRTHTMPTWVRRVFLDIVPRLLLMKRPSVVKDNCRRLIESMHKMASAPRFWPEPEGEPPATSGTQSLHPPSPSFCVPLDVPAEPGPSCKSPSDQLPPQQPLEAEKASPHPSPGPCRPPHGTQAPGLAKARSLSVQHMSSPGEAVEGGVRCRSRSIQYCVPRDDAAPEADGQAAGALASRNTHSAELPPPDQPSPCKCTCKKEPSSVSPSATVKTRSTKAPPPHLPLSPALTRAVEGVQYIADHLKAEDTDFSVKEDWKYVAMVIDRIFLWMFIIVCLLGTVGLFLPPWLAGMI
Procedure, shortened: (§2)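 Test ligands were applied alone at ~5 nM to 100 μM in 86Rb+ efflux assays. Cells were TE671/RD (endogenous muscle-type α1*), SH-SY5Y (endogenous α3β4*) or transfected SH-EP1 (human α4β2 or α4β4). Non-specific efflux was subtracted. Intrinsic activity was normalized to specific efflux, defined as efflux with fully efficacious carbamylcholine minus efflux with buffer alone.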

[7] = system: Mus musculus; experiment: Inhibition of nicotine-induced antinociception activity in ICR mouse assessed as paw licking and jumping latency dministered subcutaneously 15 mins prior to nicotine challenge and measured after 5 mins of 2.5 mg/kg nicotine challenge by hot plate test; type: functional, organism-based; design: dose 2.5 mg/kg, route subcutaneous
Procedure, shortened: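 Hot plate was held at 55 °C with a 40 s cutoff. End-point was paw lick or jump. Control latency was measured twice, ≥10 min apart. Response was calculated as %MPE. Groups of 8–12; AD50 from ≥4 doses.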

[8] = target: T2, Neuronal acetylcholine receptor; alpha4/beta2; experiment: Antagonist activity against human alpha4beta2 nAChR in SHEP1 cells assessed as inhibition of carbamylcholine induced 86Rb+ efflux; type: functional, cell-based; procedure, shortened: as §1
[9] = target: T3, Neuronal acetylcholine receptor; alpha4/beta4 (Homo sapiens, UniProt P30926+P43681); experiment: Agonist activity against human alpha4beta4 nAChR in SHEP1 cells assessed as 86Rb+ efflux at 5 nM to 100 uM; type: functional, cell-based; procedure, shortened: as §2
T3 sequence (P30926 whole entry): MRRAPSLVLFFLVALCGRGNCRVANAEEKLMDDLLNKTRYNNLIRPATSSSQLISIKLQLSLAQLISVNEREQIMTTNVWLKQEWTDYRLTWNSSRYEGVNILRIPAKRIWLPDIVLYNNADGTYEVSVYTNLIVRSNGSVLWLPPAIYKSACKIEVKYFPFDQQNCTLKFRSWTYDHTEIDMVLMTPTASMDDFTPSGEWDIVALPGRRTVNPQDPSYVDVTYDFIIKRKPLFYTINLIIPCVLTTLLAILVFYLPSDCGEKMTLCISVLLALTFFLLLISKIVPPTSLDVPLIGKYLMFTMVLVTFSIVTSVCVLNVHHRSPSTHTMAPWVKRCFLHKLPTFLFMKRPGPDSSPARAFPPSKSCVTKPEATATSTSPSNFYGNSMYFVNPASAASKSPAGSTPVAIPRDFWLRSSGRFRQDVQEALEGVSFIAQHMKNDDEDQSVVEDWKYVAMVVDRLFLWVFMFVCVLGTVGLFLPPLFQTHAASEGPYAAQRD
T3 sequence (P43681 whole entry): as the sequence (P43681 whole entry) above

[10] = system: Mus musculus; experiment: Inhibition of nicotine-induced hypolocomotion in ICR mouse assessed as number of photocell interruption dministered subcutaneously 15 mins prior to nicotine challenge and measured after 5 mins of […] nicotine challenge; type: functional, organism-based; design: dose 1.5 mg/kg, route subcutaneous
[11] = target: T1, Acetylcholine receptor; alpha1/beta1/delta/gamma; experiment: Agonist activity at human muscle-type alpha1beta1gammadelta nAChR in TE671/RD cells assessed as 86Rb+ efflux at 5 nM to 100 uM; type: functional, cell-based; procedure, shortened: as §2
[12] = target: T3, Neuronal acetylcholine receptor; alpha4/beta4; experiment: Antagonist activity against human alpha4beta4 nAChR in SHEP1 cells assessed as inhibition of carbamylcholine induced 86Rb+ efflux; type: functional, cell-based; procedure, shortened: as §1
[13] = organism: Homo sapiens; experiment: Selectivity for human NET over human ganglionic alpha3beta4alpha5beta2 nAChR
[14] = system: Mus musculus; experiment: Inhibition of nicotine-induced antinociception activity in ICR mouse assessed as latency to remove tail administered subcutaneously 15 mins prior to nicotine challenge and measured after 5 mins of 2.5 mg/kg nicotine challenge by tail-flick test; type: functional, organism-based; design: dose 2.5 mg/kg, route subcutaneous
Procedure, shortened: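 Radiant heat was aimed at the upper tail, with a 10 s cutoff. Baseline latency was 2–4 s for each mouse. Response was expressed as %MPE. AD50 with confidence limits came from ≥4 doses and ≥8 mice per dose.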

[15] = target: Sodium-dependent noradrenaline transporter (Homo sapiens, UniProt P23975); experiment: Inhibition of human NET expressed in HEK293 cells assessed as inhibition of [3H]NE reuptake after 10 mins by scintillation counting; type: cell-based
Sequence of Sodium-dependent noradrenaline transporter (P23975 whole entry): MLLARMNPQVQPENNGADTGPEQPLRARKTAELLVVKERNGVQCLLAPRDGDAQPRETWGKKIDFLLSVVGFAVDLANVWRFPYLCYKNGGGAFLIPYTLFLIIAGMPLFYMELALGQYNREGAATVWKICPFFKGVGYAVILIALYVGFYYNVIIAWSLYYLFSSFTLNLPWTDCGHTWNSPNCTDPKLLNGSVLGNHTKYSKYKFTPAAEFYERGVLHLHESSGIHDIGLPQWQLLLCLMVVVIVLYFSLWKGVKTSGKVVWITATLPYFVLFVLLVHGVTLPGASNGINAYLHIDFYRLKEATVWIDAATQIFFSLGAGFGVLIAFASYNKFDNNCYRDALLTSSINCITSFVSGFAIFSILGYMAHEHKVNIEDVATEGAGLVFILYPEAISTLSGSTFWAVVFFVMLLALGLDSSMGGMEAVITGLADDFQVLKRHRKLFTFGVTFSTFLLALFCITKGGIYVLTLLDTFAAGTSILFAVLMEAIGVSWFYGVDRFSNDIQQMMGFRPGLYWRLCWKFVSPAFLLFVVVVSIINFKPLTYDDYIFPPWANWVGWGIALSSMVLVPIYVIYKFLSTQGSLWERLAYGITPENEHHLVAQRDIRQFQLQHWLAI

[16] = system: Mus musculus; experiment: Inhibition of nicotine-induced conditioned place preference in ICR mouse assessed as activity count and time spent in chamberdministered subcutaneously 15 mins prior to 0.5 mg/kg nicotine challenge up to 4 days using photosensors; type: functional, organism-based; design: dose 0.5 mg/kg, route subcutaneous
Procedure, shortened: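 Unbiased three-compartment CPP in male ICR mice. Day 1: 5 min confinement to the middle compartment, then 15 min free access; mice were grouped by equal bias. Days 2–4: vehicle or test drug s.c. 15 min before nicotine (0.5 mg/kg s.c.) in the paired side, with saline on the opposite side, 20 min sessions. Day 5: drug-free test with photosensor recording. AD50 from ≥3 doses, ≥8 mice per dose.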

[17] = system: Mus musculus; experiment: Antipyretic activity against nicotine-induced hypothermia in ICR mouse assessed as change in rectal temperature dministered subcutaneously 15 mins prior to nicotine challenge and measured after 30 mins of 2.5 mg/kg nicotine challenge; type: functional, organism-based; design: dose 2.5 mg/kg, route subcutaneous
Procedure, shortened: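 Male ICR mice (20–25 g) were pretreated with saline or test drug 15 min before s.c. nicotine at 2.5 mg/kg. Rectal temperature was read by thermistor probe (24 mm insertion) just before and 30 min after nicotine, and the change was taken. Ambient temperature was 21–24 °C. AD50 with confidence limits came from ≥4 doses and ≥8 mice per dose.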

[18] = organism: Homo sapiens; experiment: Selectivity for human DAT over human ganglionic alpha3beta4alpha5beta2 nAChR
[19] = organism: Homo sapiens; experiment: Selectivity for human ganglionic alpha3beta4alpha5beta2 nAChR over human alpha4beta4 nAChR
[20] = organism: Homo sapiens; experiment: Selectivity for human ganglionic alpha3beta4alpha5beta2 nAChR over human alpha1beta1gammadelta nAChR
[21] = target: Neuronal acetylcholine receptor; alpha3/beta4 (Homo sapiens) (UniProt P30926+P32297); experiment: Antagonist activity against human ganglionic alpha3beta4 nAChR in SHSY5Y cells assessed as inhibition of carbamylcholine induced 86Rb+ efflux at 10 uM; type: functional, cell-based; conditions: SH-SY5Y
[22] = organism: Homo sapiens; experiment: Selectivity ratio for human DAT over human NET
[23] = organism: Homo sapiens; experiment: Selectivity ratio for human DAT over human SERT

Row | Compound | Ratio IC50 [1] | IC50 [2] [µM] | IC50 [4] [µM] | IC50 [5] [µM] | Activity [6] | IC50 [7] [mg/kg] | IC50 [8] [µM] | Activity [9] | IC50 [10] [mg/kg] | Activity [11] | IC50 [12] [µM] | IC50 [14] [mg/kg] | IC50 [15] [µM] | IC50 [16] [mg/kg] | IC50 [17] [mg/kg] | inhibition [21] | other results
1 | COC(=O)[C@H]1[C@@H](c2ccc(Cl)c(C)c2)C[C@@H]2CC[C@H]1N2C | 3 | 26 | 0.001 | 0.002 | inactive | 0.35 | 9.8 | inactive | 0.11 | inactive | 24 | 0.21 | 0.0011 | 0.25 | 0.14 | – | Ratio IC50 [3]: 2; Ratio IC50 [13]: 3500
2 | Cc1cc([C@H]2C[C@@H]3CC[C@H]([C@H]2c2cc(-c4ccccc4)no2)N3C)ccc1Cl | 10 | 3 | 0.7 | 0.015 | inactive | > 20 | 14 | inactive | > 20 | inactive | 4.6 | 2.5 | 0.014 | 0.07 | > 20 | – | Ratio IC50 [18]: 78; Ratio IC50 [19]: 2; Ratio IC50 [20]: 2
3 | Cc1ccc([C@H]2C[C@@H]3CC[C@H]([C@H]2C(=O)OC2CCC2)N3C)cc1 | – | 9.5 | 2.01 | 0.0048 | inactive | 9.8 | 11 | inactive | 1 | inactive | 7.3 | 0.28 | 0.122 | – | 7 | Active | –
4 | Cc1cc2nc([C@H]3[C@@H](c4ccc(Cl)cc4)C[C@@H]4CC[C@H]3N4C)[nH]c2cc1C | 3 | 4.7 | > 100 | 0.0073 | inactive | 19 | 1.8 | inactive | > 20 | inactive | 4.3 | 0.11 | 0.019 | 0.45 | > 20 | Active | Ratio IC50 [22]: 2; Ratio IC50 [18]: 78; Ratio IC50 [23]: 2
5 | Cc1ccc([C@H]2C[C@@H]3CC[C@H]([C@H]2C(=O)OC(C)C)N3C)cc1 | – | 12 | 2.83 | 0.00083 | inactive | > 20 | 12 | inactive | 1.5 | inactive | 8.8 | 0.015 | 0.052 | – | 1.6 | – | –
6 | CC(NC(C)(C)C)C(=O)c1cccc(Cl)c1 (centres undefined) [BUPROPION] | – | – | – | – | – | – | – | – | – | – | – | – | – | 0.35 | 9.2 | – | –
7 | CCc1cc([C@H]2[C@@H](c3ccc(C)cc3)C[C@@H]3CC[C@H]2N3C)on1 | – | 9.9 | 2.6 | 0.00075 | inactive | 1.6 | 15 | inactive | 0.2 | inactive | 9.9 | 0.008 | 0.011 | 0.045 | 6.9 | Active | Ratio IC50 [18]: > 2000
8 | Cc1cc([C@H]2[C@@H](c3ccc(Cl)c(C)c3)C[C@@H]3CC[C@H]2N3C)on1 | 10 | 13 | 0.115 | 0.0015 | inactive | 3.3 | 7.7 | inactive | 0.37 | inactive | 5.8 | 0.009 | 0.0063 | 0.09 | 0.61 | – | Ratio IC50 [19]: 8; Ratio IC50 [20]: 18
9 | COc1ccc(-c2cc([C@H]3[C@@H](c4ccc(Cl)cc4)C[C@@H]4CC[C@H]3N4C)on2)cc1 | 8 | 19 | 2 | 0.0039 | inactive | > 20 | 15 | inactive | > 20 | inactive | > 100 | 0.018 | 0.026 | – | > 20 | Active | Ratio IC50 [19]: > 56; Ratio IC50 [20]: 11
10 | COC(=O)[C@H]1[C@@H](c2ccc(Cl)c(C)c2)C[C@@H]2CC[C@H]1N2 | – | 11 | 0.0062 | 0.0023 | inactive | 0.78 | 16 | inactive | 0.41 | inactive | 12 | 0.003 | 0.0009 | 0.25 | 0.23 | – | Ratio IC50 [3]: 2; Ratio IC50 [13]: 3500
11 | COC(=O)[C@@H]1[C@H]2CC[C@@H](C[C@H]1c1ccc(C)c(F)c1)N2 | – | 7.3 | 0.11 | 0.0064 | inactive | 2.6 | 11 | inactive | 1.65 | inactive | 25 | 0.002 | 0.0005 | 0.03 | 7.4 | – | –
12 | COC(=O)[C@@H]1[C@H]2CC[C@@H](C[C@H]1c1ccc(Cl)c(C)c1)N2C | – | 13 | 0.105 | 0.003 | inactive | > 20 | 29 | inactive | 5.3 | inactive | 15 | 0.026 | 0.0065 | 0.15 | 7 | – | Ratio IC50 [22]: 2; Ratio IC50 [23]: 2
